Kir21 inh = blocks the mouse Kir2.1 inward-rectifier potassium channel. AID 1672. HEK293-Kir2.1, FluxOR thallium flux fluorescence; active compounds read low. hit rate 0.85% among 310,000. B-score at 10 µM;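 active = fluorescence ratio B-score at or below minus 3 SD of library scores, with starting-brightness B-score within 2 SD, cut at about -4.2 in these data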;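 also: channel flux triggered by added potassium and thallium sulfate stimulus; B-score of peak minus minimum fluorescence over baseline after thallium stimulus; more negative B-score means stronger Kir2.1 block with less thallium influx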
Target sequence (P35561 whole entry, looked up): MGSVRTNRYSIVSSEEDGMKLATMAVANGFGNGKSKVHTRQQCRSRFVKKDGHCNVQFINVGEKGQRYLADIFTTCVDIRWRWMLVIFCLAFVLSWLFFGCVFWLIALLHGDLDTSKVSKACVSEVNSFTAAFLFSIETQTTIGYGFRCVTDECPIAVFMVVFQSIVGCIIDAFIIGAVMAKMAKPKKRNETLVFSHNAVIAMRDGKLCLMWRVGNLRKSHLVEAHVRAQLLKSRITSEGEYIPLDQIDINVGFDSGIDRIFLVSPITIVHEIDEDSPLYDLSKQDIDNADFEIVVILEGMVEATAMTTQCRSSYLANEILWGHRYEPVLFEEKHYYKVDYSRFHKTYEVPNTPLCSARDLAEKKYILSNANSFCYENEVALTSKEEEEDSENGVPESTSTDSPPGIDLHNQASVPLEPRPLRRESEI
TRPC6 activator = activates the mouse TRPC6 cation channel. hit rate 0.13% among 310,000. B-score at 10 µM. AID 2550. HEK293-TRPC6 membrane potential dye fluorescence; active compounds read high. Q61143;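 active = B-score of the integrated fluorescence ratio above library mean plus 3 SD, and starting fluorescence ratio within library mean plus 5 SD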;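 also: higher score means more depolarization so channel activation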
TRPC4 inh = TRPC4 (mouse) channel inhibition; HEK293 TRPC4beta/mu-opioid, DAMGO-evoked Fluo4 calcium flux; active compounds read low; B-score at 10 µM; hit rate 0.39% among 300,000; AID 2247;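 active = B-score over 3 SD under the library average, no early fluorescence shift, positive overall ratio signal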
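Assay system – HEK293 line stably carrying TRPC4beta and mu-opioid receptor · Doses – single dose · Detection – Fluo4 calcium-dye fluorescence, kinetic read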
TRPC4 agonist = TRPC4 (mouse) channel activation. Q9QUQ5. HEK293 TRPC4beta/mu-opioid, Fluo4 calcium fluorescence; active compounds read high. B-score at 10 µM. hit rate 0.49% among 310,000. AID 2237;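 active = B-score above 5 SD of library B-scores, and initial fluorescence ratio not above library mean plus 5 SD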;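 also: positive B-score marks a calcium rise read as TRPC4 activation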
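System – HEK293 cells stably co-expressing mouse TRPC4beta and mu-opioid receptor · Signal – Fluo4 calcium-sensitive dye fluorescence, kinetic, 1 Hz baseline · Benchmarks – buffer (low) and maximal DAMGO (high) · Read-out – B score of integrated fluorescence ratio per well · Incubation – dye loading 45 min room temperature, 110 s kinetic read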
TRPC4 potent = allosteric potentiators of mouse TRPC4 channel; Q9QUQ5; HEK293 TRPC4beta/mu-opioid, DAMGO EC20, Fluo-4 Ca2+ flux; active compounds read high; B-score at 10 µM; AID 2227; hit rate 0.42% among 310,000;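 active = B-score of calcium response area above 5 SD of library B-scores, with initial fluorescence ratio within 5 SD of library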;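 also: B-score of integrated fluorescence ratio over time as area under calcium response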
TRPC6 inh = mouse TRPC6 channel inhibition; AID 2553; Q61143; HEK293-TRPC6, membrane potential dye, ACh-evoked depolarization; active compounds read low; hit rate 1.1% among 310,000; B-score at 10 µM;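 active = B-score under library mean minus 3 SD, initial fluorescence not abnormally high, positive integrated signal ratio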;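 also: B-score derived from integrated fluorescence ratio over the kinetic read; more negative B-score means stronger inhibition of depolarization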
An asterisk follows results filed as active; i = inactive. A selection: hits, their analogues and other compounds. The true share with any hit is near 2.9%.

SMILES | Kir21 inh | TRPC6 activator | TRPC4 inh | TRPC4 agonist | TRPC4 potent | TRPC6 inh
Cc1cc(N2CCN(C)CC2)nc2ccc(NC(=O)CCC(=O)NCCC(C)C)cc12 | 0.21 | i | i | i | i | i
CCOC(=O)C1(Cc2cccc(OC)c2)CCN(Cc2cnc(N)nc2)CC1 | 0.27 | i | i | i | i | i
CCOc1ccc(CN2CCNC(=O)C2CC(=O)NCCc2ccccn2)cc1 (configuration not stated) | -0.97 | i | i | 112* | i | i
Cc1sc2nc(CSC(C)C(=O)Nc3cc(S(C)(=O)=O)ccc3Cl)[nH]c(=O)c2c1C (configuration not stated) | 0.22 | i | i | i | i | i
O=C1/C(=C\c2ccc(O)c(O)c2)C(c2ccccc2)=NN1c1ccccc1 | -2.6 | i | i | i | i | i
CC1=CC(=O)N(c2ccc(C)cc2)C1c1ccc(Cl)cc1 (configuration not stated) | -4.5* | i | i | i | i | i
CCCCN1/C(=C/c2ccc3ccccc3[n+]2CC)Sc2ccccc21 | -18 | i | i | 204* | i | i
CC/C(=N\NC(=O)c1nnn(-c2nonc2N)c1CN(C)c1ccccc1)c1ccccc1 | -0.62 | i | i | i | i | i
CCOC(=O)COc1c(/C=N\OC)cc(Cl)cc1OC | -0.18 | i | i | i | i | i
C=CCc1cc(C)ccc1OCCn1ccnc1 | -1.3 | i | i | i | i | i
O=C(/C=C/c1c(F)cccc1Cl)NCc1ccc2c(c1)OCO2 | 2.3 | i | i | i | i | i
Cc1cccc(OC(C)C(=O)N2CCCc3ccccc32)c1 (configuration not stated) | -5.2* | i | i | i | i | i
CCCCN(CCCC)S(=O)(=O)c1ccc2oc(C(=O)N3CCOCC3)c(C)c2c1 | -4.8* | i | i | i | i | i
COC(=O)c1c(NC(NC(=O)C(C)C)C(Cl)(Cl)Cl)sc2c1CCC2 (configuration not stated) | -0.28 | i | i | i | i | i
CC1CN(c2nc(-c3ccc(Br)cc3)nnc2-c2ccccc2)CC(C)N1 (configuration not stated) | -9.3* | i | i | i | i | i
COc1cccc(-c2nn(-c3ccccc3)cc2CN(C)C(C)c2ccncn2)c1 (configuration not stated) | -0.89 | i | -6* | 51* | i | i
Cc1ccc(SC(C)C(=O)Nc2ccccc2-c2ccccc2)cc1 (configuration not stated) | -6.9* | i | i | i | i | i
CC(C)Cn1c(-c2csc(C(C)C)c2)n[nH]c1=S | 0.7 | i | i | i | 13* | i
Cc1cc(Cl)c(S(=O)(=O)N2CCN(c3ccccn3)CC2)cc1OCC(N)=O | 0.63 | i | i | i | i | i
CCOc1cc(C(=O)O/N=C(\N)c2ccccn2)cc(OCC)c1OCC | -1.5 | i | i | i | i | i
O=S(=O)(c1ccc(Br)cc1)N1CCCc2ccccc21 | -4.9* | i | i | i | i | i
COc1ccc(C(CNC(=O)COc2ccccc2OC)N(C)C)cc1OC (configuration not stated) | 0.88 | i | i | 137* | i | i
Cc1ccc2nc(SCC(=O)NCc3ccc4c(c3)OCO4)nc(=O)n2c1 | 0.04 | i | i | i | i | i
CCN(CC)S(=O)(=O)c1cccc(NC(=O)c2ccc(C#N)cc2)c1 | -0.19 | i | i | i | i | i
O=C1Cc2ccccc2Sc2c(OCCN3CCCCC3)cccc21 | -7.7* | i | i | i | i | i
SMILES | Kir21 inh | TRPC6 activator | TRPC4 inh | TRPC4 agonist | TRPC4 potent | TRPC6 inh
CN1CCN(S(=O)(=O)c2cc(Cl)c(Cl)cc2Cl)CC1 | -0.74 | i | i | 51* | i | i
O=C(Nc1ccccc1)c1ccccc1Oc1ccc(C(F)(F)F)cc1[N+](=O)[O-] | -3.8 | i | i | i | i | i
CCc1nc(NCCc2ccccn2)c2nnn(Cc3ccccc3F)c2n1 | 0.24 | i | i | 186* | i | i
COc1ccc(/C=N/NC(=O)c2ccc(O)cc2)cc1CN1CCCc2ccccc21 | -0.6 | i | i | i | i | i
Cc1cccc(-c2cc3nc(C)cc(C)n3n2)c1 | -1.1 | i | i | i | i | i
COc1ccccc1C(=O)Nc1cccc2nc(C)ccc12 | -0.83 | i | i | i | i | i
O=S(=O)(c1ccc2ccccc2c1)N1CCN=C1SCc1cccnc1 | -5* | i | i | i | i | i
Cc1cc(C)c(C(=O)COC(=O)CCn2c(C)csc2=O)cc1C | -4.5* | i | i | i | i | i
CCOP(=O)(OCC)c1nc(-c2cccc3ccccc23)oc1N1CCCCC1 | -0.52 | i | i | i | 23* | i
CCN(CC)C(=S)SSC(=S)N(CC)CC | -4.5* | i | i | i | i | i
Cc1cc(OCC(=O)N2CCCC2)cc(C)c1Cl | -0.05 | i | i | 84* | i | i
CC1=NNC(=O)C1C(c1ccc(F)cc1)C(C#N)C#N (configuration not stated) | -4.3* | i | i | i | i | i
CCn1c(N2CCN(C(=S)NCCc3ccccc3)CC2)nc2ccccc21 | -0.82 | i | i | 87* | i | i
NC(=O)Cc1nc(-c2ccccc2)cs1 | -0.03 | i | i | i | i | i
CCOC(=O)C1(CCOC)CCN(Cc2ccccc2-c2ccco2)CC1 | -2.8 | i | i | 123* | i | i
Nc1ccc(C(O)(C(F)(F)F)C(F)(F)F)cc1 | 0.35 | i | i | i | i | i
COc1cc(/C=N\Nc2nc3ccccc3[nH]2)cc(OC)c1OC | -0.28 | i | i | i | i | i
CC(C)COc1ccc(CN=C(N)N=C(N)N)cc1Cl | -0.02 | i | i | 50* | i | i
CCCCC(=O)NNC(=S)NC(=O)c1ccc(C)cc1 | -1.8 | i | i | 240* | i | i
CC(=O)c1cccc(N(CC(=O)NC2CCCCC2)C(=O)CNC(=O)c2cccs2)c1 | 0.55 | i | i | i | i | i
O=C(Cc1ccccc1)NCC(=O)N1CCN(c2ccccc2F)CC1 | 1.7 | i | i | i | i | i
Clc1ccc(SCCn2ccnc2)cc1 | -0.08 | i | i | 63* | i | i
